High-throughput results from PubChem BioAssay.
KCNK9 block – blocks the human KCNK9 two-pore domain potassium channel. 310,000 tested, 1.2% active. Q9NPC2. HEK293 KCNK9, FluxOR thallium flux fluorescence; stronger effect = lower value. AID 488922. B-score at 10 µM;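 active = ratio B-score over 3 SD below the library mean, with starting fluorescence within 5 SD of its mean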;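 note: negative B-score means less thallium flux so channel inhibition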
hERG protect – hERG (human) protection from proarrhythmic block | 310,000 tested, 0.51% active | CHO-hERG, FluxOR thallium flux, dofetilide IC70 present | activation (rescue from dofetilide block), less the hit threshold, % at 10 µM | Q12809 | AID 1511;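 active = activation above the mean of controls blocked by dofetilide plus 5 SD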;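 note: thallium influx through hERG after potassium depolarization seen as dye fluorescence rise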
KCNK3 block – human KCNK3 channel inhibition, primary screen | CHO-KCNK3 thallium flux, FluxOR fluorescence; stronger effect = lower value | B-score at 10 µM | O14649 | 340,000 tested, 0.84% active;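 active = B-score under library mean minus 4 SD, starting fluorescence ratio at most library mean plus 5 SD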;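 note: more negative B-score means stronger inhibition of thallium flux through KCNK3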
Cl transport mod – modulates chloride dependent transport by human KCC2; Q9H2X9; KCC2 cells, thallium flux FluoZin-2 fluorescence; B-score of Tl+ flux slope (higher = more flux/activation; lower = inhibition) at 10 µM; 190,000 tested, 2.2% active;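 active = thallium flux slope and its plate-corrected score both differing from the plate sample mean at a set confidence after two filtering rounds, in either direction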;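 note: slope of fluorescence scaled to starting intensity during 10 to 20 s after thallium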
Target sequence (Q9H2X9 whole entry, looked up): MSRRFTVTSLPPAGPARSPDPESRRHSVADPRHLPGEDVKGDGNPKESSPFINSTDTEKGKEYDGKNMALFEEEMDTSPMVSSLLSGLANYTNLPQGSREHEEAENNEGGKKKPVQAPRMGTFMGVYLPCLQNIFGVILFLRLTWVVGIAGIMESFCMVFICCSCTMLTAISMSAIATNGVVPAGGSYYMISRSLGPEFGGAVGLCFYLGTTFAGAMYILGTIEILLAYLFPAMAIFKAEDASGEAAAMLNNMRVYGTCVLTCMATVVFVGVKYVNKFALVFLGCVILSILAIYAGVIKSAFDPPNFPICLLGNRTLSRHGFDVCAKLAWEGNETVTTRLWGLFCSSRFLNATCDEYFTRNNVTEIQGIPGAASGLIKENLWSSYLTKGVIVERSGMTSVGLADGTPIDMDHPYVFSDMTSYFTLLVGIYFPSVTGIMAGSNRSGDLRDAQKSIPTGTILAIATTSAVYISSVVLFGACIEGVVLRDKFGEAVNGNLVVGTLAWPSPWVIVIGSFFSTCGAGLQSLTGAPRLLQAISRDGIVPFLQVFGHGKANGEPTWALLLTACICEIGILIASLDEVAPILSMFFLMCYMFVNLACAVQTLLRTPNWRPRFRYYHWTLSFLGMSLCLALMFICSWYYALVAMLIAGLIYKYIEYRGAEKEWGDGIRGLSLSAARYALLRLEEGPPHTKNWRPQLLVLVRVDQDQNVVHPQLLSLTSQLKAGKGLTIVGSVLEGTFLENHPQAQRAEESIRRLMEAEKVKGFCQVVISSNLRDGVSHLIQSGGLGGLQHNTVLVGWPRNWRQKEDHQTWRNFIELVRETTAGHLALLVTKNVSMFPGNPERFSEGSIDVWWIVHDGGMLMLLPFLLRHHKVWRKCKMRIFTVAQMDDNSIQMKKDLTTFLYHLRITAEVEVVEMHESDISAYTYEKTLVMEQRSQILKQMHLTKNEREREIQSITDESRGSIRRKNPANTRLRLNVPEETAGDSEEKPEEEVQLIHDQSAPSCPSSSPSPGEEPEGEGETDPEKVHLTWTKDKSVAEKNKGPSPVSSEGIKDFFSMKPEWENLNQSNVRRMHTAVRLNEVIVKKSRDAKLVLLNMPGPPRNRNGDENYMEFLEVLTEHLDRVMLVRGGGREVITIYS
KCNQ1 act – human KCNQ1 channel potentiation or activation; 310,000 tested, 0.35% active; CHO-K1 KCNQ1, thallium flux FluxOR fluorescence; stronger effect = higher value; AID 2648; B-score at 10 µM;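 active = fluorescence ratio B-score, a plate-corrected score, at least three library SD, with initial intensity B-score within 5 SD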
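Material: CHO-K1 cells stably expressing KCNQ1. Medium: assay buffer for compound exposure, DMSO matched across wells. Reagent: K+/Tl+ depolarizing stimulus. Compound dosing: single-concentration screen. Times: 37 °C overnight plating, 90-min dark dye load, 20-min compound pretreatment. Technique: FluxOR Tl+ flux fluorescence.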
KCNQ1 block – blocks the human KCNQ1 potassium channel | P51787 | CHO-K1 KCNQ1, FluxOR thallium flux fluorescence; stronger effect = higher value | B-score at 10 µM | 310,000 tested, 1.3% active;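 active = compounds whose thallium flux B-score, printed positive for inhibition, exceeds three library SD while starting fluorescence stays within three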;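 note: channel opened by potassium depolarization with thallium stimulus after 20 min compound exposure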
Active calls of the source: *; i = inactive; / = no result shown. In the library only some 4.1% were active in any assay of this set; here they are far more common.

SMILES	KCNK9 block	hERG protect	KCNK3 block	Cl transport mod	KCNQ1 act	KCNQ1 block
CCOc1ccccc1-c1cc(C(=O)N/N=C/c2cccnc2)c2ccccc2n1	i	-6	i	/	i	i
N#Cc1ccc(/C=N/NC(=O)c2cc(-c3cccs3)nc3ccccc23)cc1	i	-15	i	0.64	i	6*
O=C(Cn1cnc2c(oc3ccccc32)c1=O)N1CCN(c2ccccc2)CC1	i	9.4*	i	/	i	i
CCC(C)n1c(SC(C)C#N)nc2ccccc2c1=O (stereo not given)	i	5.0*	i	-0.9	i	i
Oc1c(N=NC(=S)Nc2ccccc2F)c2ccccc2n1Cc1ccc(Cl)cc1	i	25*	i	2.3	8*	i
Cc1cc(Oc2ccc(C)c(Cl)c2)nc(SCC(=O)c2ccccc2)n1	-7.2*	-2	i	0.45	i	i
CCOC(=O)c1sc2nc(C)nc(NCc3cccnc3)c2c1C	i	-6	i	-1.4	i	i
O=C(CN1CCCC1)NC12CC3CC(CC(C3)C1)C2	i	-7	i	-0.13	i	i
Cc1c(-c2ccccc2)sc2nc[nH]c(=S)c12	i	30*	i	90*	91*	i
CN(Cc1ccccc1N1CCCC1)C(=O)c1cc2ccccc2o1	/	/	-11*	/	/	/
CC(=O)C1=C(C)NC(SCC(=O)c2ccc(C)cc2)=C(C#N)C1c1ccco1 (stereo not given)	i	-12	/	-1.9	i	6*
C=CCn1c(SCC(=O)O)nc2sc(CC)cc2c1=O	i	-5	i	0.6	i	i
O=c1oc(CCCO)cc2ccccc12	/	/	i	/	/	/
CCN(CC)CCCNc1nc2cc(OC)c(OC)cc2c2nc(-c3ccccc3)nn12	i	-7	i	-0.71	i	i
Cc1ccc(NC(=O)c2ccc3c(c2)OCCO3)cc1S(=O)(=O)Nc1cccc(Cl)c1	i	-9	i	0.68	i	6*
COc1ccc([N+](=O)[O-])cc1C1NN=C(c2ccccc2O)S1 (stereo not given)	i	-10	i	-0.13	i	i
Cc1c(C(=O)OCC(=O)N2CC(=O)Nc3ccccc32)oc2ccc(Br)cc12	i	7.2*	i	1.1	i	i
CC(OC(=O)C1CC1)C(=O)Nc1cc(Cl)cc(Cl)c1 (stereo not given)	/	/	-8.7*	/	/	/
COc1ccc(CN2CCN(S(=O)(=O)c3ccc(C)cc3)CC2)cc1OC	i	-2	i	/	i	i
O=C(Nc1ccc([N+](=O)[O-])cn1)c1cc(-c2cccc(Cl)c2)nc2ccccc12	-7.1*	-27	i	-1.7	i	i
CCCn1nnnc1NCc1ccc(OC)cc1OC	i	-2	i	/	i	i
NC(=O)c1ncn([C@@H]2O[C@H](CNCc3c(OCc4ccccc4F)ccc4ccccc34)[C@@H](O)[C@H]2O)n1	/	/	i	/	/	/
Cc1cc(C)nc(NS(=O)(=O)c2ccc(NC(=O)c3cc(=O)c4ccccc4o3)cc2)n1	i	-9	i	/	i	i
Cc1ccc(CN2C(=O)c3ccccc3NC2c2cc(Br)ccc2O)cc1 (stereo not given)	i	-13	i	/	i	13*
CS(=O)(=O)c1ccc(C(=O)OCc2nnc(-c3ccccc3)o2)cc1[N+](=O)[O-]	i	-17	i	-3	21*	i
SMILES	KCNK9 block	hERG protect	KCNK3 block	Cl transport mod	KCNQ1 act	KCNQ1 block
Cc1ccc(NC(=O)COC(=O)c2ccccc2Nc2ccccc2)cc1	i	-8	i	0.29	i	i
NC(=O)c1ccc2c(c1)OCCO2	i	-7	i	-3.2*	i	i
Cc1nn(Cc2ccc(C(=O)NC3CCCCC3)o2)c(C)c1Br	i	-16	i	-0.13	i	6*
Cc1ccc(NC(=O)CC(O)(C(F)(F)F)C(F)(F)F)cc1	i	-7	i	/	i	7*
COC(=O)c1sc(NC(=O)c2ccco2)nc1C	i	-5	i	0.59	i	i
CCC1(c2ccc(Cl)cc2)NC(=S)N(c2ccccc2)N1 (stereo not given)	i	49*	i	23*	40*	i
CC(NC(=O)CN1C(=O)NC2(CCCC2)C1=O)c1ccc(Cl)cc1Cl (stereo not given)	/	/	i	/	/	/
Cc1cccnc1NCc1ccc(O)c2ncccc12	i	6.8*	i	-0.66	i	i
Cn1cc([N+](=O)[O-])c(C(=O)N/N=C/c2ccccc2)n1	i	4.7*	i	0.15	i	i
Cc1ccc(S(=O)(=O)N2CCCC(CCC(=O)NCc3ccccc3F)C2)s1 (stereo not given)	-8*	-3	i	-1.8	i	i
Cc1ccc(C2=CSC3=NCCN23)cc1	i	-13	i	/	i	i
CCOc1ccc(N(C)S(=O)(=O)c2cc(-c3cc(C)no3)ccc2C)cc1	i	-5	i	/	i	i
CCS(=O)(=O)c1ncc(Cl)c(C(=O)Nc2ccc(S(=O)(=O)N3CCCC(C)C3)cc2)n1 (stereo not given)	i	-8	i	/	i	i
CC(=O)c1ccccc1OC(=O)COc1ccc([N+](=O)[O-])cc1	i	-9	i	/	i	i
CCOc1ccccc1NC(=O)CN1CCc2ccccc2C1	i	-13	i	/	i	i
Cc1ccc(S(=O)(=O)N2CCOCC2)cc1N/N=C(\C#N)c1nc2ccccc2[nH]1	i	-16	i	-0.7	i	6*
CCOC(=O)Cc1csc(NC(=S)NC(=O)C(C)(C)C)n1	i	-1	i	15*	i	i
CC(=O)Nc1ccc(NC(=S)Nc2ccc(Br)cc2)cc1	i	-14	i	-0.13	i	6*
COc1ccccc1N1CCN(C(=O)CSc2ncccc2-c2nc3ccccc3[nH]2)CC1	i	-16	i	/	i	i
Cc1cc(-c2ccc(S(=O)(=O)N3CCN(C)CC3)s2)on1	i	-5	i	/	i	i
Cc1nn2c(c1-c1ccc(Cl)cc1)N=C(c1ccco1)CC2c1ccccc1 (stereo not given)	-6.7*	-5	i	/	i	7*
Cc1ccccc1C(=O)NC(=S)N(C)C1CCCCC1	i	-4	i	/	i	i
